Assay results reported in ChEMBL document CHEMBL3600326, “Discovery of potent α1L-adrenoceptor agonists: Design and synthesis of bicyclic derivatives” (Bioorg Med Chem Lett, 2015).

test system: not listed separately; assay: (§1) Agonist activity at human alpha1L-adrenoceptor expressed in CHO cells co-expressing CRELD1alpha assessed as induction of calcium mobilization after 60 mins by fluorometric imaging plate reader assay; format: cell-based; details: 1 h
Summary of the method: (§2)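 CHO cells (α1L-dominant) expressing human α1A-AR plus human CRELD1α were plated and grown overnight at 37°C under CO2. Cells were loaded with Calcium 5 indicator dye for 60 min at 37°C, then calcium influx was read by FLIPR. Activity is expressed as EC50 relative to the noradrenaline EC50.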

Question: For `NC[C@H](O)c1ccc(O)c(O)c1`, which EC50 is on record?
Answer: 1020 nM

test system: CHO; assay: as §1; format: cell-based; details: not given; summary of the method: as §2

Question: Which Activity does the source give for `Cc1ccc(Cl)cc1CC1=NCCN1` here?
Answer: 0%

Question: For `Cc1c(CC2=NCCN2)cccc1C(C)C`, which Activity is on record?
Answer: 36%

species: Rattus norvegicus; assay: Agonist activity at alpha1L-adrenoceptor in Wistar rat isolated bladder neck assessed as induction of muscle contraction; details: not given
Summary of the method: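 Male Wistar rats anaesthetised with sodium pentobarbital (50 mg/kg) and killed. Bladder neck was isolated and cleaned in modified Krebs-Henseleit solution gassed with 95% O2/5% CO2. Strips were mounted in organ baths of the same solution at 37°C. Contraction was recorded across increasing doses, with noradrenaline as reference agonist.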

Question: With `CC(C)c1cc(Cl)cc2c1NCCC2C1=NCCN1` (stereo not given) as the compound, how does the Activity read?
Answer: Dose-dependent effect

test system: CHO; assay: Agonist activity at human alpha1L-adrenoceptor expressed in CHO cells co-expressing CRELD1alpha assessed as induction of calcium mobilization after 60 mins by fluorometric imaging plate reader assay relative to control noradrenaline; format: cell-based; details: not given; summary of the method: as §2

Question: With `Clc1cc(CC2=NCCN2)c2c(c1)C1(CCC2)CC1` as the compound, how does the Ratio read?
Answer: 0.025

Question: Which Ratio does the source give for `CC(C)c1cc(Cl)cc2c1CCCC2C1=NCCN1` (stereo not given) here?
Answer: 0.024

Question: With `Clc1cc(CC2=NCCN2)c2c(c1)C1(CCO2)CC1` as the compound, how does the Ratio read?
Answer: 0.088

Question: Which Ratio does the source give for `CC(C)c1cc(Cl)cc2c1OCCC2C1=NCCN1` (stereo not given) here?
Answer: 0.014

Question: Which Ratio does the source give for `CC1CCCc2c(CC3=NCCN3)cc(Cl)cc21` (stereo not given) here?
Answer: 0.063

Question: With `CC1(C)CCCc2c(CC3=NCCN3)cc(Cl)cc21` as the compound, how does the Ratio read?
Answer: 0.028

Question: For `CC(C)c1cc(Cl)cc(CC2=NCCN2)c1`, which Ratio is on record?
Answer: 0.52

Question: For `CC1(C)CCc2c(CC3=NCCN3)cc(Cl)cc21`, which Ratio is on record?
Answer: 0.12

Question: For `CC(C)c1cc(Cl)cc2c1CCC2C1=NCCN1` (stereo not given), which Ratio is on record?
Answer: 0.08

Question: For `Cc1c(CC2=NCCN2)cc(Cl)cc1C(C)C`, which Ratio is on record?
Answer: 0.043

Question: For `CC(C)c1cc(Cl)cc2c1NCCC2C1=NCCN1` (stereo not given), which Ratio is on record?
Answer: 0.0028
